Measured values: ChEMBL document CHEMBL1142382, “Synthesis and biological activity of a 3,4,5-trimethoxybenzoyl ester analogue of epicatechin-3-gallate” (J Med Chem, 2008)
Activity calls are given as the source filed them. The calls are words filed in the database; no cut-off is given here.

Legend:
[1] = Antioxidant activity assessed as ABTS radical scavenging activity; format: functional
In short: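 ABTS radical cation generated from ABTS (150 μM) with H2O2 (75 μM) and HRP (0.25 μM) in citrate-phosphate pH 4.5, diluted in 5 mM PBS pH 7.4 to A734 0.70, pre-warmed 30 °C. Compounds in PBS (50 μM stock) at four concentrations within the Trolox dose-response range, triplicates; A734 read 1 min after mixing; TEAC derived from Trolox curve.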

[2] = biological target: T1, Dihydrofolate reductase (Homo sapiens) (UniProt P00374); assay: Inhibition of human recombinant DHFR at 100 uM
T1 sequence (whole entry): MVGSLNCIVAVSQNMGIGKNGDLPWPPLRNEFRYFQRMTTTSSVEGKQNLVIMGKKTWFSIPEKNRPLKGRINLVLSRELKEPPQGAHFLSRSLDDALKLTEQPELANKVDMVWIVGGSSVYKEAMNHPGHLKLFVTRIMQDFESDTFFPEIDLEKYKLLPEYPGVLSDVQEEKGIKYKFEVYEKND
In short: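 Recombinant human DHFR activity at 25 °C followed as drop in NADPH/DHF absorbance at 340 nm in Mes 0.025 M, sodium acetate 0.025 M, Tris 0.05 M, NaCl 0.1 M, pH 7.4, with 1 mM ascorbic acid; reaction started with enzyme; compounds at 100 μM; activity relative to no-compound control, mean of five experiments.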

[3] = Prooxidant activity assessed as enhancement of NADPH oxidation at 50 uM; format: functional
In short: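 Rate of NADPH (0.1 mM) oxidation measured with 50 μM catechin in sodium-phosphate buffer, pH 7.4, 37 °C. Read-out is the fall in NADPH absorbance at 340 nm. Runs were done with and without bovine liver SOD at 10 μg/mL.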

Caco-2 [4] = assay: Growth inhibition of human Caco-2 cells at 25 uM after 6 days; format: functional, cell-based
In short: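 Caco-2 cells treated 6 days with 25 μM compound; MTT viability expressed as percent of untreated control (100%); mean of three independent experiments ± SD.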

[5] = biological target: T1, Dihydrofolate reductase (Homo sapiens); assay: Dissociation constant for binding to free human recombinant DHFR by fluorescence titration
[6] = Stability in human HT29 cells assessed as half life; format: ADME, cell-based; conditions: HT-29 cells
SK-MEL-28 [7] = assay: Down regulation of thymidylate synthase mRNA expression in human SkMel28 cells at 20 uM after 24 hrs; format: functional, cell-based
In short: (§1)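 SkMel-28 cells treated and mRNA quantified by SYBR Green real-time PCR (95 °C 15 min; 40-50 cycles 94 °C 30 s, 55 °C 30 s, 72 °C 1 min), triplicate reactions, at least two independent experiments; melting-curve specificity check; expression relative to normal human epidermal melanocytes.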

Caco-2 [8] = assay: Antiproliferative activity against human Caco-2 cells after 6 days by MTT assay; format: functional, cell-based; conditions: Caco-2, 144 h
In short: (§2)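 ATCC lines kept in medium with 10% FCS and antibiotics; plated at 1000 cells/well, grown to 50-60% confluence, then exposed for 6 days. Viability by MTT, formazan read at 570 nm; IC50 derived.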

SK-MEL-28 [9] = assay: Down regulation of methyltetrahydrofolate reductase mRNA expression in human SkMel28 cells at 20 uM after 24 hrs; format: functional, cell-based; in short: as §1
SK-MEL-28 [10] = assay: Antiproliferative activity against human SkMel28 cells after 6 days by MTT assay; format: functional, cell-based; conditions: SK-MEL-28, 144 h; in short: as §2
SK-MEL-28 [11] = assay: Down regulation of DHFR mRNA expression in human SkMel28 cells at 20 uM after 24 hrs; format: functional, cell-based; in short: as §1
[12] = Antiproliferative activity against human H1264 cells after 6 days by MTT assay; format: functional, cell-based; conditions: H1264, 144 h; in short: as §2
SK-MEL-28 [13] = assay: Growth inhibition of human SkMel28 cells at 20 uM after 6 days; format: functional, cell-based
MCF7 = assay: Antiproliferative activity against human MCF7 cells after 6 days by MTT assay; format: functional, cell-based; conditions: MCF7, 144 h; in short: as §2

Compound	Activity [1] [mM]	Activity [2]	Activity [3]	Activity (Caco-2 [4])	Kd [5] [nM]	also measured
VITAMIN E	1	–	–	–	–	–
Oc1cc(O)c2c(c1)O[C@H](c1cc(O)c(O)c(O)c1)[C@H](O)C2	–	inactive	Active	–	–	–
O=C(O[C@@H]1Cc2c(O)cc(O)cc2O[C@@H]1c1ccc(O)c(O)c1)c1cc(O)c(O)c(O)c1	4.9	–	–	Active	1780	–
O=C(O[C@@H]1Cc2c(O)cc(O)cc2O[C@@H]1c1cc(O)c(O)c(O)c1)c1cc(O)c(O)c(O)c1 [EPIGALOCATECHIN GALLATE]	4.8	–	Active	Active	920	half-life [6]: < 2 h
COc1cc(C(=O)O[C@@H]2Cc3c(O)cc(O)cc3O[C@@H]2c2ccc(O)c(O)c2)cc(OC)c1OC	1.9	–	–	Active	2100	Activity (SK-MEL-28 [7]): Active; IC50 (Caco-2 [8]): 33000 nM; Activity (SK-MEL-28 [9]): Active; IC50 (SK-MEL-28 [10]): 2900 nM; Activity (SK-MEL-28 [11]): Active; IC50 [12]: 18000 nM; Activity (SK-MEL-28 [13]): Active; IC50 (MCF7): 80000 nM
Oc1cc(O)c2c(c1)O[C@H](c1ccc(O)c(O)c1)[C@H](O)C2	–	inactive	–	–	–	–
